The results in this text go back to ChEMBL document CHEMBL4513216, “Probing the Open Global Health Chemical Diversity Library for Multistage-Active Starting Points for Next-Generation Antimalarials” (ACS Infect Dis, 2020).

The nature of this data set: Toxicity liver stage against HepG2, at 10uM. Set-up: test concentration 10 uM, cell line HepG2-A16-CD81EGFP. The format is cell-based. The following applies: human, HepG2-A16-CD81EGFP cells; read-out: INHIBITION
Put shortly:
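Uninfected HepG2-A16-CD81EGFP cells, 3 × 10^3 per well, 1536-well, plated on prespotted compound at 10 μM final, parasite-free screening media added to match infected plates; puromycin 10 μM positive, DMSO 0.5% negative; run in parallel with 48 h PbLuc assay at 37 °C, 5% CO2; viability by CellTiter-Glo luminescence, normalized to controls.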

Take `O=C(NCCC(=O)N1CCCc2ccccc21)c1c(O)cc(F)cc1F`: the cytotoxicity at 10 µM is 1.35%.

Turning to `Cc1ccnc(NC(=O)c2ccc(-n3ncc(C#N)c3N)cc2)c1`, the cytotoxicity at 10 µM is 1.22%. For the compound `O=C(c1ccc(-n2cnnc2)cc1)N1CCC(Nc2cccnn2)CC1`, the cytotoxicity at 10 µM is -6.12%.

For the compound `O=C(c1cc2ccccc2o1)N1CCN(Cn2cc(Cl)cn2)CC1`, the cytotoxicity at 10 µM was 9.31%. As to `CN(C)CCN1CC(C(=O)N2CCC(c3cccc(O)c3)CC2)CC1=O` (configuration not stated), the cytotoxicity at 10 µM was determined as 0.0902%. Consider `CC1CCCN(C(=O)C2CCN(c3snc4ccccc34)CC2)C1` (configuration not stated), for which the cytotoxicity at 10 µM came out at 10.1%. As for `CNS(=O)(=O)c1ccc(C(=O)NC2CCc3nc(C)cn3C2)o1` (configuration not stated), the cytotoxicity at 10 µM is -12.3%. `Cn1cccc1C(O)CNS(=O)(=O)c1ccccc1F` (configuration not stated): the cytotoxicity at 10 µM was -14.6%. As for `Cc1ncc(Cl)c(C(=O)N2CC(=O)N(C)c3ccccc32)n1`, the cytotoxicity at 10 µM is 5.35%. Take `CCOCC1CN(C(=O)COc2ccccc2)Cc2cn(C)nc21` (configuration not stated): the cytotoxicity at 10 µM was 9.08%. In the case of `N#Cc1ccc(CN2CCN(Cc3ccncc3Cl)CC2=O)cc1`, the cytotoxicity at 10 µM was found to be 6.43%. With `COC(=O)c1cccc(CN(C)C(C)c2ccccn2)c1` (configuration not stated) the figure was 5.85%; with `Cc1ccc(C)c(C(C)NC(=O)N2CCC(n3cncn3)CC2)c1` (configuration not stated), -8.78%. In the case of `CCn1nccc1CNC(=O)C1CCCO1` (configuration not stated), the cytotoxicity at 10 µM is -2.21%. With `CO[C@@H]1CCC[C@@H](NC(=O)C(C)(C)c2cccc(F)c2)[C@H]1O` the figure was -1.09%; with `COCCNC(=O)CCNC(=O)c1ccc(N2CCC(C)=N2)cc1`, 2.07%. As for `CC1=N[C@@]2(CC[C@@H]3CN(S(=O)(=O)CC(C)C)C[C@@H]32)C(=O)N1C`, the figure is -84.6%.

With `Cc1nc(CN2CCC(N(C)Cc3noc(C(C)C)n3)C2)oc1C` (configuration not stated), the cytotoxicity at 10 µM worked out at 4.63%. On to `O=C(CCc1ncc(-c2ccc(F)cc2)o1)NCCN1CCOCC1`, for which the cytotoxicity at 10 µM came to 10.6%. With `CCc1nnc2n1CC(CNCc1nnc(C(C)(C)C)o1)CC2` (configuration not stated), the cytotoxicity at 10 µM came to 3.18%. As to `O=C(CN1CCCS1(=O)=O)Nc1cccc(COC2CCCCC2)c1`, the cytotoxicity at 10 µM amounted to 0.568%.

In the case of `CC(NC(=O)CCc1cccc(OC2CCCC2)c1)c1nncn1C` (configuration not stated), the cytotoxicity at 10 µM was 7.2%. `O=C(NCc1ccc(F)cc1)C1CCCN(c2ccc3nncn3n2)C1` (configuration not stated): the cytotoxicity at 10 µM was -4.46%.

For `Cc1cc(F)c2c(c1)CCCN2Cc1cc(=O)n(C)c(=O)n1C`, the cytotoxicity at 10 µM came to 8.1%. As for `CC(C)C(=O)Nc1ccc(Oc2ccc3c(c2)OCO3)nc1`, the cytotoxicity at 10 µM was -12.4%.

As for `CN(C)S(=O)(=O)N1CCN(C(=O)OC(C)(C)C)CC12CCCCC2`, the cytotoxicity at 10 µM came to 3.36%.

`COc1ccc(CC(=O)NCC(O)c2sccc2C)cc1OC` (configuration not stated): the cytotoxicity at 10 µM came to 11.4%.

Consider `NC(=O)c1cc(C2CCCN(CCOCC3CC3)C2)n[nH]1` (configuration not stated), for which the cytotoxicity at 10 µM is -11.5%. As for `COc1ccc(C2CC(=O)NCc3nc4ccccn4c32)cn1` (configuration not stated), the cytotoxicity at 10 µM was -3.95%. With `Cc1ccc(N2C[C@@H]3CN(Cc4ccsc4)CCO[C@@H]3C2)nn1` the figure was 3.32%; with `CN(CCOc1ccccc1F)C1CCOC1=O` (configuration not stated), -147%. Consider `CCN(CCNC(=O)C1CCCN(C(C)=O)C1)c1ccccc1C` (configuration not stated), for which the cytotoxicity at 10 µM was determined as 4.87%. With `COCC1CN(C(=O)[C@H]2CCCO2)Cc2nnn(CC3CC3)c21` (some centres not stated), the cytotoxicity at 10 µM was -1.59%. On to `Cc1nn(C)c2ncc(CN3CCCCCC3)cc12`, for which the cytotoxicity at 10 µM came out at 0.106%. Turning to `O=c1[nH]c(CN2CCCC(Cn3cncn3)C2)nc2ccccc12` (configuration not stated), the cytotoxicity at 10 µM is -12.4%. With `Cc1nc(CNC(=O)NC(C)c2ccc3c(c2)OCCO3)cs1` (configuration not stated), the cytotoxicity at 10 µM is -2.61%. Consider `COCCOCCC(=O)N1CCC(c2ccccc2C)C1` (configuration not stated), for which the cytotoxicity at 10 µM is -9.46%.

For the compound `CC(C)c1cc(C(=O)NCCN2CCCS2(=O)=O)n[nH]1`, the cytotoxicity at 10 µM is -9.91%.

With `CCN(CC)C(=O)N1CCN(C2=NCC(C)S2)CC1` (configuration not stated), the cytotoxicity at 10 µM is -148%.

As for `CC(C)(C)NC(=O)N1CCC(NC(=O)Cc2cccnc2)CC1`, the cytotoxicity at 10 µM amounted to 0.355%.

In the case of `CC(C)c1nnc(NC(=O)CSCc2cc(=O)n3ccccc3n2)s1`, the cytotoxicity at 10 µM stood at 2.08%. For `Cn1cc(CCNC(=O)NCc2ccc3c(c2)OCCO3)cn1`, the cytotoxicity at 10 µM is -10.7%. For `CCc1nnc(CN2CCOC(Cn3cc(C)cn3)C2)o1` (configuration not stated), the cytotoxicity at 10 µM was -6.59%. On to `Cc1cccc(-n2cc(C(=O)N3CCCC(n4cccn4)C3)nn2)c1` (configuration not stated), for which the cytotoxicity at 10 µM is -0.168%. On to `Cc1cccc(CN2CCc3nnc(CN4CCCCC4)n3CC2)n1`, for which the cytotoxicity at 10 µM is -1.45%. In the case of `COCCO[C@H]1CCN(Cc2cnn(C)c2)[C@H]1Cc1cccnc1`, the cytotoxicity at 10 µM turned out to be 0.793%. For `Cc1cccc(OC2CCN(c3nccnc3C#N)CC2)n1`, the cytotoxicity at 10 µM amounted to 1.1%.

`COc1ccc2cc(NC(=O)CCNc3ncccn3)cnc2c1`: the cytotoxicity at 10 µM was -43%. Regarding `O=C(CC1CCCC1)Nc1ccc(-n2cc(Br)cn2)nc1`, the cytotoxicity at 10 µM was -51.2%. As for `CCN(CC1CCOC1)C(=O)c1ccc(COc2ccccc2C#N)o1` (configuration not stated), the figure is 3.34%; as for `O=C(Cn1c(=O)[nH]c2cn(-c3ccccc3)c(=O)n21)Nc1ccccc1`, 18.6%; as for `CCc1nn(C)c(CC)c1CNC(=O)Nc1cccc2c1CCN2C`, -1.57%. Take `Cn1cccc1CN1CCC2(CCCN(C(=O)c3cnccn3)C2)C1` (configuration not stated): the cytotoxicity at 10 µM is -6.36%. With `CC(=O)NCCCC(=O)N1CCc2[nH]c(-c3ccccc3)nc2C1` the figure was -3.73%; with `O=C1NCCN(CC2CC2)C12CCN(Cc1ccco1)CC2`, 2.55%. As to `NC(=O)[C@@H]1Cc2ccccc2CN1CCc1cccs1`, the cytotoxicity at 10 µM was 0.436%. As for `Cc1nc(CCNC(=O)N2CCC(Cc3cnn(C)c3)C2)cs1` (configuration not stated), the figure is -6.13%; as for `COCCCC(=O)N(C)c1ccc(F)c(Cl)c1`, -0.577%. As for `Cc1cnn(CC(C)NCC(=O)NCCOc2ccccc2)c1` (configuration not stated), the figure is 1.36%.

On to `CCc1ccc(S(=O)(=O)Nc2cnc(N3CCOCC3)nc2)cc1`, for which the cytotoxicity at 10 µM is -7.72%. With `CC(C)Oc1cccc(F)c1C(C(=O)O)N(C)Cc1ccon1` (configuration not stated) the figure was -33.5%.

Take `CCCS(=O)(=O)N1CCN(c2ccnc(N3CCCC3)n2)CC1`: the cytotoxicity at 10 µM was -11.3%. As for `CCC[C@H]1CN(S(=O)(=O)c2cc(C)ccc2C)C[C@@H]1N`, the cytotoxicity at 10 µM came out at 10.3%. On to `COCC(=O)N1CCN(C)CC(Cc2cc(N(C)C)ncn2)C1` (configuration not stated), for which the cytotoxicity at 10 µM was -1.79%.

As to `Cc1cnn(CC2CCCCN2CC(=O)NCc2ccccn2)c1` (configuration not stated), the cytotoxicity at 10 µM was -6.16%. Consider `CC(C)CCC(C)NC(=O)Nc1ccccn1` (configuration not stated), for which the cytotoxicity at 10 µM was determined as 5.28%. In the case of `O=C(O)C1(Cc2ccccc2F)CCCN(c2ncnc3[nH]ccc23)C1` (configuration not stated), the cytotoxicity at 10 µM is -0.44%.

On to `Cc1ccccc1CC(=O)N1C[C@@H](O)[C@H](N2CCOCC2)C1`, for which the cytotoxicity at 10 µM is -4.05%. For the compound `CCn1ncc2c1CCCC2NCc1ccc(OC)c(C)c1` (configuration not stated), the cytotoxicity at 10 µM is -8%.

In the case of `CNC(=O)CN1CCCC(Cc2ccccc2OC)C1` (configuration not stated), the cytotoxicity at 10 µM was -8.53%. Take `Cc1cc(C(=O)N2CCN(Cc3ccco3)C(CCO)C2)cc(=O)[nH]1` (configuration not stated): the cytotoxicity at 10 µM was -1.5%.

On to `CCc1nnc2n1CCN(C(=O)c1ccc(C)c(S(N)(=O)=O)c1)C2`, for which the cytotoxicity at 10 µM is -4.55%. As to `CCS(=O)(=O)CC(=O)NC(c1ccccc1)C1CCCCC1` (configuration not stated), the cytotoxicity at 10 µM was -4.01%. On to `CCNc1cc2c(nn1)CCN(C(=O)c1nccnc1N)C2`, for which the cytotoxicity at 10 µM was -16.4%. Turning to `CN(C)c1ccc(CN(CC2CCCO2)C(=O)c2csnn2)cc1` (configuration not stated), the cytotoxicity at 10 µM was -1.59%. Consider `COc1ccc(C2CCCN2S(=O)(=O)c2cc(F)ccc2F)cc1` (configuration not stated), for which the cytotoxicity at 10 µM was determined as 0.585%. Take `COc1ccc2c(c1)C(NCCc1ccccn1)CCCO2` (configuration not stated): the cytotoxicity at 10 µM is -6.03%. With `COc1ccc(C(=O)N2CC[C@](C)(O)[C@H](C)C2)cc1N1CCOCC1`, the cytotoxicity at 10 µM stood at 14.9%. `COCCCN1CCN(c2ncnc3nc(C)cc(C)c23)CC1`: the cytotoxicity at 10 µM was found to be 1.54%. For the compound `Cc1nn(C)c(C)c1NC(=O)CNc1ccc(F)c(C(F)(F)F)c1`, the cytotoxicity at 10 µM stood at 0.0371%. For `O=C(CN1CCC(c2cccc(F)c2)C1)NCC(F)(F)F` (configuration not stated), the cytotoxicity at 10 µM was -10.4%. On to `Nc1ccnc(N2C[C@H](O)[C@@H](N3CCN(c4ccccn4)CC3)C2)n1`, for which the cytotoxicity at 10 µM is 6.7%.

Turning to `O=C(c1ccc[nH]1)N1CCn2cc(Cn3cncn3)nc2C1`, the cytotoxicity at 10 µM was -2.65%. For `Cc1noc(C)c1-c1ccc(C2CCCN2C(=O)c2cnn(C)c2)nc1` (configuration not stated), the cytotoxicity at 10 µM is -16.7%. On to `Cc1ccc(CN2CCC(F)(F)C3(CCN(c4cnccn4)C3)C2)o1` (configuration not stated), for which the cytotoxicity at 10 µM was -3.71%. With `O=C1CCC2(CCNCC2)CN1CCCOc1cccnc1` the figure was -13.2%; with `O=C(Cc1ccc(-n2cnnn2)cc1)Nc1nncs1`, 5.47%.

As for `CNC(=O)C1(C)CCCN1Cc1cnn(C)c1C` (configuration not stated), the cytotoxicity at 10 µM stood at 5.45%.

For `CC(C)n1ncc2c1NC(=O)CC2c1ccccc1Cl` (configuration not stated), the cytotoxicity at 10 µM was 33.5%. For `Nc1nc(CN2CCCC2Cn2cncn2)nc2ccccc12` (configuration not stated), the cytotoxicity at 10 µM is -11.7%. As for `COc1cccc(CC(=O)N2CC[C@H]3[C@@H]2CCC(=O)N3C)c1`, the figure is -4.57%; as for `O=C(N1CCCC1)N1CCO[C@H]2[C@@H](Oc3ccccn3)CC[C@@H]21`, 8.95%. Consider `CN(Cc1cnn(C)c1)C(=O)C1COCC(=O)N1Cc1ccccc1` (configuration not stated), for which the cytotoxicity at 10 µM is -4.33%. With `Cc1cnc(-c2nc(C3CCN(Cc4ccccc4C)CC3)no2)cn1`, the cytotoxicity at 10 µM worked out at 4.08%.

Turning to `Cc1nnc(CNC(=O)CC2CCc3ccccc32)o1` (configuration not stated), the cytotoxicity at 10 µM was found to be 1.58%. For `OCC(O)CSCc1cn(-c2ccc(F)c(Cl)c2)nn1` (configuration not stated), the cytotoxicity at 10 µM stood at 9.51%. As for `O=C1NCCCc2[nH]c(Cc3ccc(F)cc3)nc21`, the cytotoxicity at 10 µM was -20.9%.
